Experimental data reported in ChEMBL document CHEMBL3739256, “Design, Synthesis, and Biological Evaluation of 1,2-Dihydroisoquinolines as HIV-1 Integrase Inhibitors” (ACS Med Chem Lett, 2015).

Columns and labels:
[1] = system: Human immunodeficiency virus 1; assay: Antiviral activity against HIV-1 infected in human TZM-bl cells assessed as inhibition of viral replication for 48 hrs by bright-Glo luciferase assay; format: functional, organism-based; conditions: Human immunodeficiency virus 1, TZM-bl
Outline: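 Antiviral screen in TZM-bl cells, a HeLa clone engineered to express CD4 and CCR5 receptors. Activity is reported as EC50 in μM.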

[2] = Cytotoxicity against human TZM-bl cells after 48 hrs by Cell-titerGlo assay; format: cell-based
[3] = system: Human immunodeficiency virus 1; assay: Antiviral activity against HIV-1 NL4-3 infected in human jurkat cells assessed as decrease in p24 level at 10 uM after 48 hrs by western blot analysis; format: functional; conditions: Human immunodeficiency virus 1, NL4-3, Jurkat
Outline: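 Jurkat cells were treated with compound at 10 μM or left untreated, then infected at MOI 1 with VSV-G-pseudotyped pNL4-3 (WT HIV-1). Supernatants were pelleted, solubilized in lysis buffer and probed on Western blot with a p24 antibody. Band intensity was quantified by densitometry as percent p24 relative to the untreated infected control, with significance at p < 0.05.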

[4] = Cytotoxicity against human Jurkat cells after 48 to 72 hrs by MTT assay; format: cell-based
[5] = molecular target: Human immunodeficiency virus type 1 integrase (Human immunodeficiency virus 1, UniProt Q7ZJM1); assay: Inhibition of HIV-1 integrase strand transfer activity preincubated for 30 mins followed by addition of FITC-labelled dsDNA for 1 hr by microplate reader analysis
Human immunodeficiency virus type 1 integrase (Human immunodeficiency virus 1, UniProt Q7ZJM1), sequence (Q7ZJM1 whole entry): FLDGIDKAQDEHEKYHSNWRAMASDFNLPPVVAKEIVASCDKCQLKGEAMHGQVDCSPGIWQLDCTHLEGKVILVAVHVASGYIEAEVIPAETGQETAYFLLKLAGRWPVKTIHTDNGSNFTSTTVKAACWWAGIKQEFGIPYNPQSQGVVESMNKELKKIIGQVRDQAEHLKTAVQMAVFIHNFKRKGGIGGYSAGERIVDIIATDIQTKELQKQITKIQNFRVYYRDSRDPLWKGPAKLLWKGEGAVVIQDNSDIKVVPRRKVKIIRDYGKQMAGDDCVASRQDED

[6] = molecular target: Human immunodeficiency virus type 1 integrase (Human immunodeficiency virus 1, UniProt Q7ZJM1, G140S); assay: Inhibition of HIV-1 integrase G140S mutant strand transfer activity preincubated for 30 mins followed by addition of FITC-labelled dsDNA for 1 hr by microplate reader analysis
Human immunodeficiency virus type 1 integrase (Human immunodeficiency virus 1, UniProt Q7ZJM1, G140S), sequence (Q7ZJM1 entry or part of it G140S): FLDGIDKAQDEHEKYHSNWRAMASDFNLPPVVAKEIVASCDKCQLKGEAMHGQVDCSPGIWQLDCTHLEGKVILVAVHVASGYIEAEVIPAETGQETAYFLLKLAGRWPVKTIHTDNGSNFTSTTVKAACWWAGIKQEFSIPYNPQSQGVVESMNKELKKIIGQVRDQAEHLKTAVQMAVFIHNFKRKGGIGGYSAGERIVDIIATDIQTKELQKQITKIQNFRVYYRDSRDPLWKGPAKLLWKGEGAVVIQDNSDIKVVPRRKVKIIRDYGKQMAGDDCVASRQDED

[7] = Therapeutic index, ratio of CC50 for human TZM-bl cells to EC50 for HIV-1 infected in TZM-bl cells; format: cell-based; conditions: read-out: Ratio CC50/EC50
Outline: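 Index calculated as CC50/EC50, both measured in TZM-bl cells; CC50 is cell-based cytotoxicity at 48 h.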

Structure (SMILES) | EC50 [1] [µM] | CC50 at 48 h [2] [µM] | inhibition at 10 µM [3] [%] | CC50 [4] [µM] | IC50 [5] [µM] | IC50 [6] [µM] | selectivity ratio [7]
Cc1nnc(C(=O)NC(C)(C)c2nc(C(=O)NCc3ccc(F)cc3)c(O)c(=O)n2C)o1 | 0.15 | > 200 | 92 | > 120 |  |  | 
COc1ccc(C2=Cc3ccc(F)cc3C(C[N+](=O)[O-])N2c2ccc(Cl)cc2)cc1 (stereo not drawn) | 0.03 | 32.2 | 91 | 20.3 | 0.7 | 0.8 | 1070
COc1ccc(C2=Cc3ccc(F)cc3C(CC(=O)CO)N2c2ccc(Cl)cc2)cc1 (stereo not drawn) | 26.4 | 8.5 |  |  | 17.9 | 14.9 | 0.3
Cc1ccc(C2=Cc3ccccc3C(C[N+](=O)[O-])N2c2ccc(F)cc2)cc1 (stereo not drawn) | 16.5 | 21.5 |  | 51.2 |  |  | 1.3
COc1ccc(C2=Cc3ccc([N+](=O)[O-])cc3C(CC(C)=O)N2c2ccc(O)cc2)cc1 (stereo not drawn) | 31.4 | 23.5 |  |  | 6.6 | 7.6 | 0.7
COc1ccc(C2=Cc3ccc(F)cc3C(CC(=O)CO)N2c2ccc([N+](=O)[O-])cc2)cc1 (stereo not drawn) | 10.4 | 46.4 | 70.9 | 57.1 | 0.82 | 46.4 | 4.4
COc1ccc(C2=Cc3ccc(F)cc3C(CC(=O)CO)N2c2ccc(C#N)cc2)cc1 (stereo not drawn) | 29.1 | 39.7 |  |  | 7.6 | 7 | 1.3
O=[N+]([O-])CC1c2cc([N+](=O)[O-])ccc2C=C(c2ccccc2)N1c1ccc(Cl)cc1 (stereo not drawn) | 1.15 | 26 |  | 24.9 | 3.1 | 3 | 22.6
COc1ccc(C2=Cc3ccc(F)cc3C(CC(C)=O)N2c2ccc(C#N)cc2)cc1 (stereo not drawn) |  |  |  |  |  | 20 | 
O=[N+]([O-])CC1c2ccccc2C=C(c2ccccc2)N1c1ccccc1 (stereo not drawn) | 15.6 | 10.3 |  | 42.3 |  |  | 0.6
COc1ccc(C2=Cc3ccc([N+](=O)[O-])cc3C(CC(C)=O)N2c2ccc(C#N)cc2)cc1 (stereo not drawn) | 22.5 | 15.4 |  |  | 2.9 | 2.8 | 0.6
COc1ccc(C2=Cc3ccc(F)cc3C(CC(=O)C(C)O)N2c2ccc(C#N)cc2)cc1 (stereo not drawn) | 18.7 | 24.1 |  |  | 22.2 | 22 | 1.2
COc1ccc(C2=Cc3ccc([N+](=O)[O-])cc3C(CC(C)=O)N2c2ccc(C)cc2)cc1 (stereo not drawn) | 26.3 | 10.6 |  | 33.1 | 0.6 | 0.65 | 0.4
COc1ccc(C2=Cc3ccc(F)cc3C(CC(C)=O)N2c2ccc([N+](=O)[O-])cc2)cc1 (stereo not drawn) |  | 11.2 |  |  |  |  | 
COc1ccc(C2=Cc3ccc(F)cc3C(CC(=O)CO)N2c2ccc(O)cc2)cc1 (stereo not drawn) | 24.4 | 47.7 |  |  | 22.1 | 20.1 | 1.9
COc1ccc(C2=Cc3ccc(F)cc3C(CC(C)=O)N2c2ccc(O)cc2)cc1 (stereo not drawn) | 21.4 | 60.5 |  |  | 12 | 14 | 2.8
COc1ccc(C2=Cc3ccc([N+](=O)[O-])cc3C(CC(C)=O)N2c2ccc(F)cc2)cc1 (stereo not drawn) | 36.3 | 7.7 |  | 16.4 | 0.46 | 0.64 | 0.2
COc1ccc(C2=Cc3ccc(F)cc3C(CC(=O)C(C)O)N2c2ccc(C)cc2)cc1 (stereo not drawn) |  | 12.7 |  |  | 10.6 | 12.7 | 
COc1ccc(C2=Cc3ccc(F)cc3C(CC(=O)C(C)O)N2c2ccc(O)cc2)cc1 (stereo not drawn) | 19.7 | 50.9 |  |  | 25.2 | 25 | 2.5
COc1ccc(C2=Cc3ccc(OC)cc3C(C[N+](=O)[O-])N2c2ccccc2)cc1 (stereo not drawn) | 10.5 | 29.4 |  | 22.1 |  |  | 2.8
COc1ccc(C2=Cc3ccc(F)cc3C(CC(=O)CO)N2c2ccc(C)cc2)cc1 (stereo not drawn) | 28.4 | 23.7 |  |  | 15.1 | 14.1 | 0.8
COc1ccc(C2=Cc3ccc(F)cc3C(CC(=O)C(C)O)N2c2ccc(F)cc2)cc1 (stereo not drawn) | 11.7 | 14 |  | 1.81 | 7.9 | 8 | 1.1
COc1ccc(C2=Cc3ccc(F)cc3C(CC(=O)C(C)O)N2c2ccc(Cl)cc2)cc1 (stereo not drawn) |  | 9.9 |  |  | 11.8 | 10.8 | 
COc1ccc(C2=Cc3ccc(F)cc3C(CC(=O)C(C)O)N2c2ccc([N+](=O)[O-])cc2)cc1 (stereo not drawn) | 12.7 | 10.1 |  | 6.1 | 5.2 | 5.5 | 0.7
